From ChEMBL document CHEMBL4002606, “Discovery of FZU-03,010 as a self-assembling anticancer amphiphile for acute myeloid leukemia” (Bioorg Med Chem Lett, 2017)
Each block holds one compound with its values, some of them ahead of it. Activity calls are given as the source filed them. The rule behind the calls is not given here.

Legend:
[1] = Induction of nanoparticle formation in DMSO/deionized water after 25 days by dynamic light scattering assay
Homo sapiens [2] = species: Homo sapiens; assay: Inhibition of PI3K in human HL60 cells assessed as reduction in Akt phosphorylation at Ser473-residue up to 4 uM after 24 hrs by Western blot method; assay type: cell-based
How it was run: (§1)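 HL-60 cells treated at different concentrations; lysates probed with specific antibodies against procaspase-3, cleaved caspase-9, PARP, Bcl-2, phospho-P70S6K and phospho-Akt; actin used as loading control.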

[3] = Induction of nanoparticle formation in DMSO/deionized water at 1.5 mg/ml
HL-60 [4] = assay: Induction of apoptosis in human HL60 cells assessed as PARP cleavage up to 4 uM after 24 hrs by Western blot method; assay type: functional, cell-based; how it was run: as §1
HL-60 [5] = assay: Induction of apoptosis in human HL60 cells assessed as downregulation of Bcl2 expression up to 4 uM after 24 hrs by Western blot method; assay type: functional, cell-based; how it was run: as §1
[6] = molecular target: Serine/threonine-protein kinase mTOR (Homo sapiens) (UniProt P42345); assay: Inhibition of mTOR in human HL60 cells assessed as reduction in P70S6K phosphorylation at Thr389-residue up to 4 uM after 24 hrs by Western blot method; assay type: cell-based; how it was run: as §1
HL-60 [7] = assay: Induction of apoptosis in human HL60 cells assessed as caspase-9 cleavage after 24 hrs by Western blot method; assay type: functional, cell-based; how it was run: as §1
HL-60 [8] = assay: Induction of apoptosis in human HL60 cells assessed as downregulation of procaspase-3 expression after 24 hrs by Western blot method; assay type: functional, cell-based; how it was run: as §1
[9] = Aqueous solubility of the compound in water by HPLC method; assay type: physicochemical
Homo sapiens [10] = species: Homo sapiens; assay: Inhibition of PI3K in human HL60 cells assessed as reduction in Akt phosphorylation at Ser473-residue up to 80 uM after 24 hrs by Western blot method; assay type: cell-based; how it was run: as §1
HL-60 [11] = assay: Growth inhibition of human HL60 cells at 5 uM after 48 hrs by MTT assay relative to control; assay type: functional; settings: for inhibition of growth at 5 µM: HL-60, 48 h, read-out: GI
HL-60 [12] = assay: Growth inhibition of human HL60 cells at 10 uM after 48 hrs by MTT assay relative to control; assay type: functional; settings: for inhibition of growth at 10 µM: HL-60, 48 h, read-out: GI
[13] = molecular target: Serine/threonine-protein kinase mTOR (Homo sapiens) (UniProt P42345); assay: Inhibition of mTOR in human HL60 cells assessed as reduction in P70S6K phosphorylation at Thr389-residue up to 80 uM after 24 hrs by Western blot method; assay type: cell-based; how it was run: as §1
HL-60 [14] = assay: Induction of apoptosis in human HL60 cells assessed as early apoptotic cells at 80 uM after 24 hrs by Annexin V-PE/7AAD staining based flow cytometry (reference value: 4.42%); assay type: functional
HL-60 [15] = assay: Induction of apoptosis in human HL60 cells assessed as downregulation of Bcl2 expression up to 80 uM after 24 hrs by Western blot method; assay type: functional, cell-based; how it was run: as §1
HL-60 [16] = assay: Growth inhibition of human HL60 cells at 20 uM after 48 hrs by MTT assay relative to control; assay type: functional; settings: for inhibition of growth at 20 µM: HL-60, 48 h, read-out: GI
HL-60 [17] = assay: Induction of apoptosis in human HL60 cells assessed as PARP cleavage up to 80 uM after 24 hrs by Western blot method; assay type: functional, cell-based; how it was run: as §1
HL-60 [18] = assay: Induction of apoptosis in human HL60 cells assessed as necrotic cells at 80 uM after 24 hrs by Annexin V-PE/7AAD staining based flow cytometry (reference value: 1.08%); assay type: functional
HL-60 [19] = assay: Growth inhibition of human HL60 cells at 1.25 uM after 48 hrs by MTT assay relative to control; assay type: functional; settings: for inhibition of growth at 1.25 µM: HL-60, 48 h, read-out: GI
HL-60 [20] = assay: Growth inhibition of human HL60 cells at 2.5 uM after 48 hrs by MTT assay relative to control; assay type: functional; settings: for inhibition of growth at 2.5 µM: HL-60, 48 h, read-out: GI
HL-60 [21] = assay: Growth inhibition of human HL60 cells after 48 hrs by MTT assay; assay type: functional, cell-based; settings: HL-60, 48 h
How it was run: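 HL-60 human promyelocytic leukemia cells; proliferation inhibition of the cells measured and reported as IC50; values are mean ± SE of at least three independent experiments.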

HL-60 [22] = assay: Induction of apoptosis in human HL60 cells assessed as late apoptotic cells at 80 uM after 24 hrs by Annexin V-PE/7AAD staining based flow cytometry (reference value: 3.64%); assay type: functional
HL-60 [23] = assay: Induction of apoptosis in human HL60 cells assessed as live cells at 80 uM after 24 hrs by Annexin V-PE/7AAD staining based flow cytometry (reference value: 90.9%); assay type: functional
HL-60 [24] = assay: Growth inhibition of human HL60 cells at 0.63 uM after 48 hrs by MTT assay relative to control; assay type: functional; settings: for inhibition of growth at 0.63 µM: HL-60, 48 h, read-out: GI
HL-60 [25] = assay: Growth inhibition of human HL60 cells at 40 uM after 48 hrs by MTT assay relative to control; assay type: functional; settings: for inhibition of growth at 40 µM: HL-60, 48 h, read-out: GI
HL-60 [26] = assay: Induction of apoptosis in human HL60 cells assessed as early apoptotic cells at 2 uM after 24 hrs by Annexin V-PE/7AAD staining based flow cytometry (reference value: 4.42%); assay type: functional
HL-60 [27] = assay: Induction of apoptosis in human HL60 cells assessed as late apoptotic cells at 2 uM after 24 hrs by Annexin V-PE/7AAD staining based flow cytometry (reference value: 3.64%); assay type: functional
HL-60 [28] = assay: Induction of apoptosis in human HL60 cells assessed as necrotic cells at 2 uM after 24 hrs by Annexin V-PE/7AAD staining based flow cytometry (reference value: 1.08%); assay type: functional
HL-60 [29] = assay: Induction of apoptosis in human HL60 cells assessed as live cells at 2 uM after 24 hrs by Annexin V-PE/7AAD staining based flow cytometry (reference value: 90.9%); assay type: functional
[30] = Stability of the compound in DMSO/deionized water post nanoparticle formation after 3 weeks; assay type: physicochemical; settings: 504 h
HL-60 [31] = assay: Induction of apoptosis in human HL60 cells assessed as downregulation of Bcl2 expression up to 10 uM after 24 hrs by Western blot method; assay type: functional, cell-based; how it was run: as §1
Homo sapiens [32] = species: Homo sapiens; assay: Inhibition of PI3K in human HL60 cells assessed as reduction in Akt phosphorylation at Ser473-residue up to 10 uM after 24 hrs by Western blot method; assay type: cell-based; how it was run: as §1
HL-60 [33] = assay: Induction of apoptosis in human HL60 cells assessed as necrotic cells at 10 uM after 24 hrs by Annexin V-PE/7AAD staining based flow cytometry (reference value: 1.08%); assay type: functional
HL-60 [34] = assay: Induction of apoptosis in human HL60 cells assessed as late apoptotic cells at 10 uM after 24 hrs by Annexin V-PE/7AAD staining based flow cytometry (reference value: 3.64%); assay type: functional
[35] = molecular target: Serine/threonine-protein kinase mTOR (Homo sapiens) (UniProt P42345); assay: Inhibition of mTOR in human HL60 cells assessed as reduction in P70S6K phosphorylation at Thr389-residue up to 10 uM after 24 hrs by Western blot method; assay type: cell-based; how it was run: as §1
HL-60 [36] = assay: Induction of apoptosis in human HL60 cells assessed as PARP cleavage up to 10 uM after 24 hrs by Western blot method; assay type: functional, cell-based; how it was run: as §1
HL-60 [37] = assay: Induction of apoptosis in human HL60 cells assessed as early apoptotic cells at 10 uM after 24 hrs by Annexin V-PE/7AAD staining based flow cytometry (reference value: 4.42%); assay type: functional
HL-60 [38] = assay: Induction of apoptosis in human HL60 cells assessed as live cells at 10 uM after 24 hrs by Annexin V-PE/7AAD staining based flow cytometry (reference value: 90.9%); assay type: functional

SMILES: C[C@H]1[C@H](C)CC[C@]2(C(=O)O)CC[C@]3(C)C(=CC[C@@H]4[C@@]5(C)CC[C@H](O)C(C)(C)[C@@H]5CC[C@]43C)[C@H]12 [URSOLIC ACID]
inhibition (Homo sapiens [10]): Active
growth inhibition (GI) (HL-60 [11]): inactive
growth inhibition (GI) (HL-60 [12]): inactive
inhibition [13]: Active
Activity (HL-60 [14]): 13.3%
Activity (HL-60 [15]): inactive
growth inhibition (GI) (HL-60 [16]): inactive
Activity (HL-60 [17]): Active
Activity (HL-60 [18]): 0.835%
growth inhibition (GI) (HL-60 [19]): inactive
growth inhibition (GI) (HL-60 [20]): inactive
IC50 (HL-60 [21]): > 40 µM
Activity (HL-60 [7]): Dose-dependent effect
Activity (HL-60 [22]): 2.43%
Activity (HL-60 [23]): 83.4%
growth inhibition (GI) (HL-60 [24]): inactive
Activity (HL-60 [8]): Dose-dependent effect
growth inhibition (GI) (HL-60 [25]): inactive

SMILES: C[C@H]1[C@H](C)CC[C@]2(C(=O)N3CCNCC3)CC[C@]3(C)C(=CC[C@@H]4[C@@]5(C)CCC(=O)C(C)(C)[C@@H]5CC[C@]43C)[C@H]12
inhibition of growth at 5 µM (HL-60 [11]): 82.2%
inhibition of growth at 10 µM (HL-60 [12]): 92.7%
inhibition of growth at 20 µM (HL-60 [16]): 92.5%
inhibition of growth at 1.25 µM (HL-60 [19]): 22.5%
inhibition of growth at 2.5 µM (HL-60 [20]): 43.7%
IC50 (HL-60 [21]): 2.64 µM
inhibition of growth at 0.63 µM (HL-60 [24]): 10.6%
inhibition of growth at 40 µM (HL-60 [25]): 94.8%

SMILES: C[C@H]1[C@H](C)CC[C@]2(C(=O)O)CC[C@]3(C)C(=CC[C@@H]4[C@@]5(C)Cc6c[nH]nc6C(C)(C)[C@@H]5CC[C@]43C)[C@H]12
inhibition of growth at 5 µM (HL-60 [11]): 16.3%
inhibition of growth at 10 µM (HL-60 [12]): 79.5%
Activity (HL-60 [31]): Active
inhibition of growth at 20 µM (HL-60 [16]): 93.2%
inhibition (Homo sapiens [32]): Active
Activity (HL-60 [33]): 0.231%
Activity (HL-60 [34]): 3.98%
inhibition of growth at 1.25 µM (HL-60 [19]): 7.54%
inhibition of growth at 2.5 µM (HL-60 [20]): 8.55%
IC50 (HL-60 [21]): 6.26 µM
inhibition [35]: Active
Activity (HL-60 [7]): Dose-dependent effect
Activity (HL-60 [36]): Active
inhibition of growth at 0.63 µM (HL-60 [24]): 5.36%
Activity (HL-60 [8]): Dose-dependent effect
Activity (HL-60 [37]): 19.5%
Activity (HL-60 [38]): 76.3%
inhibition of growth at 40 µM (HL-60 [25]): 94.7%

SMILES: C[C@H]1[C@H](C)CC[C@]2(C(=O)O)CC[C@]3(C)C(=CC[C@@H]4[C@@]5(C)Cc6sc(N)nc6C(C)(C)[C@@H]5CC[C@]43C)[C@H]12
growth inhibition (GI) (HL-60 [11]): inactive
growth inhibition (GI) (HL-60 [12]): inactive
inhibition of growth at 20 µM (HL-60 [16]): 12.9%
growth inhibition (GI) (HL-60 [19]): inactive
growth inhibition (GI) (HL-60 [20]): inactive
IC50 (HL-60 [21]): 40 µM
growth inhibition (GI) (HL-60 [24]): inactive
inhibition of growth at 40 µM (HL-60 [25]): 59.2%

The next lines start with results.

inhibition [6]: Active
SMILES: C[C@H]1[C@H](C)CC[C@]2(C(=O)N3CCNCC3)CC[C@]3(C)C(=CC[C@@H]4[C@@]5(C)Cc6cn[nH]c6C(C)(C)[C@@H]5CC[C@]43C)[C@H]12 [listing 1 of 2 here]
Activity [1]: Active
inhibition (Homo sapiens [2]): Active
Activity [3]: Active
Activity (HL-60 [4]): Active
Activity (HL-60 [5]): Active
Activity (HL-60 [7]): Dose-dependent effect
Activity (HL-60 [8]): Dose-dependent effect

solubility [9]: > 150 µg/mL
SMILES: C[C@H]1[C@H](C)CC[C@]2(C(=O)N3CCNCC3)CC[C@]3(C)C(=CC[C@@H]4[C@@]5(C)Cc6cn[nH]c6C(C)(C)[C@@H]5CC[C@]43C)[C@H]12.Cl

IC50 (HL-60 [21]): 0.91 µM
Stability [30]: Stable
SMILES: C[C@H]1[C@H](C)CC[C@]2(C(=O)N3CCNCC3)CC[C@]3(C)C(=CC[C@@H]4[C@@]5(C)Cc6cn[nH]c6C(C)(C)[C@@H]5CC[C@]43C)[C@H]12 [listing 2 of 2 here]
inhibition of growth at 5 µM (HL-60 [11]): 91.6%
inhibition of growth at 10 µM (HL-60 [12]): 95%
inhibition of growth at 20 µM (HL-60 [16]): 93.5%
inhibition of growth at 1.25 µM (HL-60 [19]): 66.4%
Activity (HL-60 [26]): 19.1%
Activity (HL-60 [27]): 3.89%
inhibition of growth at 2.5 µM (HL-60 [20]): 86%
Activity (HL-60 [28]): 0.439%
Activity (HL-60 [29]): 76.5%
inhibition of growth at 0.63 µM (HL-60 [24]): 14.7%
inhibition of growth at 40 µM (HL-60 [25]): 94%
